These results are taken from ChEMBL document CHEMBL1909627, “Synthesis of three novel fluorine-18 labeled analogues of L-deprenyl for positron emission tomography (PET) studies of monoamine oxidase B (MAO-B)” (J Med Chem, 2011).

The target in series [1] is T1, Amine oxidase [flavin-containing] B (Homo sapiens, UniProt P27338).
T1 sequence (P27338 whole entry): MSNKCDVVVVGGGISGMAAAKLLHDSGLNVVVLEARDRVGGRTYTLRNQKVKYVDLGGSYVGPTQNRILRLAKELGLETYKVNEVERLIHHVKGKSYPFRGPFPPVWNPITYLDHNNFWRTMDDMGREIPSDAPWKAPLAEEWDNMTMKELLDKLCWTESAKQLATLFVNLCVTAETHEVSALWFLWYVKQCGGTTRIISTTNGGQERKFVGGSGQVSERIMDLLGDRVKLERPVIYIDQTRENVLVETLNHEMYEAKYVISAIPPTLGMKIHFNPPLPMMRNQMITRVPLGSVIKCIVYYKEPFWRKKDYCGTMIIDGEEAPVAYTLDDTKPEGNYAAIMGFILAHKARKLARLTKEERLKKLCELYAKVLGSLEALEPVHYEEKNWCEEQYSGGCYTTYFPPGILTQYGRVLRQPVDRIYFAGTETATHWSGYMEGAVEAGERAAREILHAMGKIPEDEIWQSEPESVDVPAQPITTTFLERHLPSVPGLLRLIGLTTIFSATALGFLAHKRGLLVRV
The series is described as follows: Binding affinity to MAO-B in human brain white matter at 4 MBq after 90 mins by autoradiography in presence of 10 uM MAO-B inhibitor rasagiline. The series is classed as tissue-based. Conditions: 1.5 h; call rule not given here. In short, it runs like this:
(§1)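 100 μm whole-hemisphere post-mortem brain sections (control subject, 11 h post-mortem, stored at −25 °C) incubated 90 min at room temperature with 4 MBq/200 mL radiotracer in 50 mM TRIS pH 7.4 (NaCl 120 mM, KCl 5 mM, CaCl2 2 mM, 0.1% albumin); washed 3 × 5 min in buffer, dipped in ice-cold water, dried, phosphorimaged.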

Series [2] concerns the target T1, Amine oxidase [flavin-containing] B. The series is described as follows: Binding affinity to MAO-B in human brain white matter at 4 MBq after 90 mins by autoradiography. The series is classed as tissue-based. Conditions: 1.5 h. In a few lines: as §1
For series [3] the target is unchanged. The series is described as follows: Binding affinity to MAO-B in human brain white matter at 4 MBq after 90 mins by autoradiography in presence of 10 uM MAO-B inhibitor L-deprenyl. The format is tissue-based. Conditions: 1.5 h. In short, it runs like this:
as §1

Series [4] shares this target. The series is described as follows: Binding affinity to MAO-B in human brain white matter at 4 MBq after 90 mins by autoradiography in presence of 10 uM MAO-A inhibitor pirlindole. The format is tissue-based. Conditions: 1.5 h. In short, it runs like this:
as §1

The target is the same in series [5]. The series is described as follows: Binding affinity to MAO-B in human brain cortical gray matter at 4 MBq after 90 mins by autoradiography. The format is tissue-based. Conditions: 1.5 h. In a few lines:
as §1

The target is the same in series [6]. The series is described as follows: Binding affinity to MAO-B in human brain cortical gray matter at 4 MBq after 90 mins by autoradiography in presence of 10 uM MAO-B inhibitor rasagiline. The series is classed as tissue-based. Conditions: 1.5 h. In a few lines: as §1
Series [7] has the same target. The series is described as follows: Binding affinity to MAO-B in human brain hippocampus at 4 MBq after 90 mins by autoradiography. Conditions: 1.5 h. The format is tissue-based. In short, it runs like this: as §1
The target is the same in series [8]. The series is described as follows: Binding affinity to MAO-B in human brain cortical gray matter at 4 MBq after 90 mins by autoradiography in presence of 10 uM MAO-B inhibitor L-deprenyl. The series is classed as tissue-based. Conditions: 1.5 h. In a few lines: as §1
The target is the same in series [9]. The series is described as follows: Binding affinity to MAO-B in human brain cortical gray matter at 4 MBq after 90 mins by autoradiography in presence of 10 uM MAO-A inhibitor pirlindole. The format is tissue-based. Conditions: 1.5 h. In a few lines:
as §1

The target is the same in series [10]. The series is described as follows: Binding affinity to MAO-B in human brain Alzheimer disease slices at 4 MBq after 90 mins by autoradiography in presence of 10 uM MAO-B inhibitor L-deprenyl. Conditions: 1.5 h.
The target of series [11] is T2, Amine oxidase [flavin-containing] A (Homo sapiens, UniProt P21397).
T2 sequence (P21397 whole entry): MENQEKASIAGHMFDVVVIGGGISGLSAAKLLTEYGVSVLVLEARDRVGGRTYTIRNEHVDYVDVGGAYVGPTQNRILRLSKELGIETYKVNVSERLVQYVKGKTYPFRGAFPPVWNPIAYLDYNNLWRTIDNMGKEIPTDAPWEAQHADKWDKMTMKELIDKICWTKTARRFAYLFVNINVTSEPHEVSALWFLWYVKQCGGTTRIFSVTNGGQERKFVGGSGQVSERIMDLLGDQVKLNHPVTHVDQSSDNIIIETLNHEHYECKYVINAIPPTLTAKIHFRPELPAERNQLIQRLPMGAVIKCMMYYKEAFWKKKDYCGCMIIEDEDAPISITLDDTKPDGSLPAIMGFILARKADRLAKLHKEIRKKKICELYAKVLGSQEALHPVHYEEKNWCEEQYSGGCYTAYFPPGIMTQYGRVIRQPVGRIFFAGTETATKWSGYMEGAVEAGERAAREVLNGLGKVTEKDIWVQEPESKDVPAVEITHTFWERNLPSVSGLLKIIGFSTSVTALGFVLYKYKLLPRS
The series is described as follows: Binding affinity to MAO-A in human brain Alzheimer disease slices at 4 MBq after 90 mins by autoradiography. Conditions: 1.5 h.

The target in series [12] is T1, Amine oxidase [flavin-containing] B. The series is described as follows: Binding affinity to MAO-B in human brain Alzheimer disease slices at 4 MBq after 90 mins by autoradiography. Conditions: 1.5 h.
Series [13] has the same target. The series is described as follows: Binding affinity to MAO-B in human brain Alzheimer disease slices at 4 MBq after 90 mins by autoradiography in presence of 10 uM MAO-A inhibitor pirlindole. Conditions: 1.5 h.
The subject of series [14] is Brain. The series is described as follows: Drug uptake in NMRI mouse brain at 0.178 MBq, iv after 4 hrs by gamma counting. The series is classed as ADME, organism-based. Conditions: in vivo. In a few lines: (§2)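 NMRI mice (25.0–31.5 g), three per time point, each given 0.178 MBq tracer in 0.9% NaCl; killed by isoflurane overdose at each post-injection time; organs and blood excised and γ-counted; values decay-corrected and expressed as %ID/g.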

Series [15] deals with Brain. The series is described as follows: Drug uptake in NMRI mouse brain at 0.178 MBq, iv after 30 mins post injection by gamma counting. The format is ADME, organism-based. Conditions: in vivo, 0.5 h. In a few lines:
as §2

The test system of series [16] is Brain. The series is described as follows: Drug uptake in NMRI mouse brain at 0.178 MBq, iv after 2 mins post injection by gamma counting. Conditions: in vivo. The format is ADME, organism-based. In short, it runs like this: as §2
Series [17] can be described thus: Fraction unbound in monkey plasma at 20 MBq after 10 mins by ultrafiltration. The series is classed as ADME, cell-free, Macaca mulatta. Conditions: rhesus monkey. In short, it runs like this: (§3)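 Duplicate: 500 μL monkey or human plasma, or PBS pH 7.4 as control, mixed with 50 μL tracer formulation (~20 MBq in PBS), 10 min at room temperature; 200 μL ultrafiltered by centrifugation 15 min at 3000 rpm; total and filtrate well-counted; bound fraction corrected for membrane binding using PBS control.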

The target of series [18] is T1, Amine oxidase [flavin-containing] B. The series is described as follows: Binding affinity to MAO-B in human brain Alzheimer disease slices at 4 MBq after 90 mins by autoradiography in presence of 10 uM MAO-B inhibitor rasagiline. Conditions: 1.5 h.
Series [19] can be described thus: Fraction unbound in human plasma at 20 MBq after 10 mins by ultrafiltration. The format is ADME, cell-free. In short, it runs like this: as §3
The target of series [20] is T1, Amine oxidase [flavin-containing] B. The series is described as follows: Inhibition of human recombinant MAO-B expressed in insect cells assessed as inhibition of kynuramine oxidation after 30 mins by fluorescence assay. The series is classed as cell-based.
Series [21] in a line: Stability of the compound in PBS buffer assessed as half life at pH 7.4. The series is classed as physicochemical.
Series [22] concerns the target T2, Amine oxidase [flavin-containing] A. The series is described as follows: Inhibition of human recombinant MAO-A expressed in insect cells assessed as inhibition of kynuramine oxidation after 30 mins by fluorescence assay.

Each structure is given as a SMILES string.

Take `C#CCN(CC[18F])[C@H](C)Cc1ccccc1`: the Activity entry in series [1] is “Active”; in [2] it was “Active”; in [3], “Active”; in series [4] it was “Active”; in [5], “Not Active”.
For the compound `C#CCN(C)[C@H](C)[C@@H]([18F])c1ccccc1`, the Activity result is given as “Not Active” in series [6], “Active” in [7], “Not Active” in series [8] and “Active” in series [9].
One may read the fraction unbound as free concentration divided by total concentration. On to `C#CCN(C)[C@H](C[18F])Cc1ccccc1`, for which the Activity result in series [10] is reported as “Not Active”; in series [11], “Not Active”; in series [12] it was “Active”; in series [13] it was “Active”; in series [18] it was “Not Active”. Moreover, the values for the Drug uptake in the series on Brain [14], with Brain [15] and with Brain [16] were 1.4 % ID/g, 1.9 % ID/g and 5.2 % ID/g, respectively. In addition, the free fraction (fraction unbound) at 10 min, 20 MBq in series [17] stood at 0.241; in [19] it was 0.168.
In general, IC50 refers to the point on the concentration scale where inhibition reaches its midpoint. The term half-life denotes the time in which the quantity being followed falls by half. Regarding `C#CCN(CCF)[C@H](C)Cc1ccccc1`, the 50% inhibitory concentration (IC50) in series [20] was above 2000 nM. In addition, the half-life in series [21] came out at 110 min.
For `C#CCN(C)[C@H](C)[C@H](F)c1ccccc1` the same measures were above 2000 nM and 110 min.
Consider `C#CCN(C)[C@H](CF)Cc1ccccc1`, for which the IC50 is 170 nM in series [20] and above 2000 nM in series [22]. Moreover, the half-life in series [21] was determined as 110 min.
